Many of the other results were omitted from the sample, so hits are more common in it than they were.
PTK2B oligo ant: antagonists of human Pyk2 oligomerization; Q14289; 99,000 compounds, 0.83% hits; z-score (the deposit names both 25 µM and 10 µM); Q293 cells, Pyk2 FERM NanoBiT luminescence; hits give low values;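 active means Z-score of -3 or lower, scaled per plate to the spread of control and sample wells; inactive means z-score above -3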;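 further: negative z-score means lost luminescence so less FERM oligomerization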
HUVEC inhibit: inhibitors of human endothelial cell proliferation; 86,000 compounds, 1.1% hits; HUVEC proliferation, CellTiter-Glo luminescence, 72 h; hits give low values; viability, % at 10 µM (by protocol);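 active means viability at or below 30%; inactive means viability above 30%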;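 further: 100% = median luminescence of DMSO-only cell control wells on each plate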
bCat KO growth: beta-catenin-lacking colon tumor cell growth suppression. HCT116 beta-catenin knockout viability, CellTiter-Glo, 60 h; hits give low values. viability, % at 10 µM. 140,000 compounds, 1.5% hits. AID 818;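 active means viability at or under a set limit, the compound median less 4 SD, cut at about 6% in these data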;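 further: 0% = Hyamine 1622 control at 20 µM and 100% = untreated cell control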
Lung fibro prol: blocks proliferation of human lung fibroblasts; LL 47 human lung fibroblast viability, ATP luminescence; hits give low values; viability, % at 10 µM; 85,000 compounds, 1.1% hits;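 active means viability at or below 50% in the single dose screen; inactive means viability above 50%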;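 further: compound exposure lasted 72 h before the ATP readout; 100% = median luminescence of untreated cell-only wells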
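Test system: LL 47 human lung fibroblasts / Quantity: 1,150 cells in each well / Medium: IMEM growth medium with 15% fetal bovine serum / Incubation: 72 h compound exposure at 37 °C after overnight plating / Detection: CellTiter-Glo luminescence measuring cellular ATP / Read-out: % viability versus median cells-only luminescence / Benchmarks: cell-only wells, no compound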
H69AR inhibit: growth inhibitors of human H69AR lung tumor cells; H69AR lung tumor viability, ATP luminescence, 72 h; hits give low values; 85,000 compounds, 6% hits; viability, % at 10 µM;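 active means viability at or below 40%; inactive means viability above 40%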;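 further: multidrug resistant small cell line overexpressing MRP-1 efflux transporter; 100% = mean luminescence of untreated control wells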
HCT116 PTEN-null: suppresses growth of cells with PTEN deletion; 140,000 compounds, 1.2% hits; viability, % at 10 µM; HCT116 PTEN-null viability, CellTiter-Glo, 60 h; hits give low values;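 active means viability at or below a set limit, 4 SD under the median of all tested compounds, cut at about 3.7% in these data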;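 further: PTEN knockout HCT116 line with beta catenin targeted HCT116 as companion control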
* hit, by the source's call; x = no result given.

SMILES	PTK2B oligo ant	HUVEC inhibit	bCat KO growth	Lung fibro prol	H69AR inhibit	HCT116 PTEN-null
CCN1CCN(c2ncc(C(=O)Nc3cc(Cl)c(OC)cc3OC)c3ccccc23)CC1	x	17.8*	75.9	84.7	22.9*	75.9
CCN1CCN(S(=O)(=O)c2cc(OC)c(Cl)cc2OC)CC1	0.7	96.3	100.3	101.2	84.0	93.9
CC/C(=N\NC(=O)c1ccc(N(C)C)cc1)c1ccccc1	x	x	82.7	x	x	79.8
COc1ccc(NC(=O)c2cc(-c3ccccc3)oc2C)cc1	x	x	101.0	x	x	97.7
COc1ccccc1N1CCN(C(=O)COc2ccc(C)cc2Br)CC1	-0.68	103.3	88.8	94.7	49.0	82.4
Cc1ccc2[nH]c3c(c2c1)CCc1cn[nH]c1-3	-0.29	69.5	51.0	98.5	38.9*	61.9
CCC(C)c1ccc(-c2cc(C(=O)OCC(=O)Nc3cc(C)on3)c3ccccc3n2)cc1 (stereo not given)	-0.53	45.4	67.0	80.5	9.5*	80.5
CCc1cc(=O)oc2c(C)c(OCC(=O)N3CCCc4ccccc43)ccc12	-4.58*	67.6	92.9	102.0	74.3	83.0
c1cnn(-c2nc(N3CCOCC3)nc(N3CCOCC3)n2)c1	0.32	58.2	61.4	49.0*	76.9	66.1
COc1ccccc1-c1cc(C(=O)NCc2cccs2)no1	-1.81	92.0	106.7	87.5	63.5	99.8
Cc1ccc(-c2cn(-c3ccccc3)c(SCC(=O)NC3CCS(=O)(=O)C3)n2)cc1C (stereo not given)	x	x	87.7	x	x	95.1
S=C(NNc1ccc2ccccc2c1)NC1CCCCC1	x	x	28.6	x	x	34.8
CCOC(=O)c1ccccc1NS(=O)(=O)c1ccc(C)cc1	-1.81	73.7	22.8	87.9	10.6*	21.3
C=C(C)COc1ccc(-c2nc(N)ncc2Oc2ccc(OC)cc2)c(O)c1	-4.68*	86.8	85.4	84.9	73.3	64.5
c1ccc(N(c2ccccc2)c2nc(-n3ccnc3)nc(-n3ccnc3)n2)cc1	-2.05	93.1	81.7	89.8	50.1	79.9
CCOc1cc2[nH]c(=O)n(CCc3ccc(OC)c(OC)c3)c(=O)c2cc1OCC	0.14	87.8	83.5	96.3	35.6*	63.0
O=c1cc(/C=C/c2cccs2)[nH]c2ccccc12	-0.74	56.7	13.5	78.6	24.9*	21.7
COCCn1c(-c2ccc(OC(F)(F)C(F)C(F)(F)F)cc2)nc2c1c(=O)[nH]c(=O)n2CC(C)C (stereo not given)	-0.55	105.2	64.5	93.7	39.4*	58.0
CCn1c(SCc2ccc(OC)cc2)nnc1-c1ccncc1	-0.12	106.8	98.1	99.7	92.3	98.3
Cc1nnc(NC(=O)c2ccc(S(=O)(=O)N3CCCCCC3)cc2)o1	-0.54	86.2	55.9	98.1	59.4	78.0
Cc1ccc(Nc2nc(N)nc(CN3CCN(c4ccccc4F)CC3)n2)cc1	-0.87	75.1	78.7	94.7	90.3	76.0
CCOC(=O)Cc1csc(NC(=O)c2ccc(Br)s2)n1	x	88.7	33.8	116.4	93.2	42.0
Cc1ccc(Nc2nc(C)c(CCC(C)C)c(=O)[nH]2)cc1	-0.97	x	87.9	x	x	76.6
Cc1ccc(C23CC4CC(CC(NC(=O)N5CCN(C)CC5)(C4)C2)C3)cc1	-0.12	71.7	1.5*	84.6	83.2	1.6*
CCOC(=O)c1c(NC(=O)C2COc3ccccc3O2)sc(C(C)=O)c1C (stereo not given)	1.34	22.8*	66.5	83.8	21.0*	62.6
SMILES	PTK2B oligo ant	HUVEC inhibit	bCat KO growth	Lung fibro prol	H69AR inhibit	HCT116 PTEN-null
CCN1C(=O)[C@H]2[C@H]3[C@H](O)[C@H](O)C/C(=N\O[C@H](C)c4cn([C@H](CO)Cc5ccccc5)nn4)[C@@H]3CC[C@H]2C1=O	x	x	101.4	x	x	107.1
COc1ccc(OC)c(/C(O)=C/C(=O)C(=O)Nc2cc(C)ccc2OC)c1	-0.02	92.8	85.7	93.0	63.4	84.9
O=C(c1cccnc1)N1CCN(S(=O)(=O)c2ccc3ccccc3c2)CC1	0.62	94.8	96.0	96.7	79.0	88.4
Oc1cccc2ccc(Nc3ccccn3)nc12	-1.38	2.6*	1.8*	54.4	0.6*	1.7*
O=C(Nc1ccc(Cl)cn1)c1ccc(-c2cc(Cl)ccc2Cl)o1	x	x	3.1*	x	x	7.2
COc1ccc(C2OC34CCCCC3C(C#N)(C#N)C2(C#N)C(=N)O4)cc1 (stereo not given)	0.55	96.0	92.8	89.7	34.0*	90.8
COC(=O)c1ccc2c(c1)N(Cc1nc(-c3cccc(C)c3)oc1C)C(=O)C1CCCN21 (stereo not given)	x	59.6	93.0	70.2	54.7	85.9
CC(=O)Nc1nc(-c2cccs2)cs1	0.35	89.2	77.6	94.7	88.0	79.3
O=C(CSc1nnnn1-c1ccccc1)Nc1ccc(Cl)cc1	-0.26	x	77.5	x	x	91.2

Screening results: PubChem BioAssay, several laboratories
